Source: ChEMBL document CHEMBL4602651, “Development of selective mono or dual PROTAC degrader probe of CDK isoforms” (Eur J Med Chem, 2020)
Calls of active or inactive are those of the source. The rule behind the calls is not given here.

How the values were obtained:
[1] = test system: PC-3; assay: Induction of cell cycle arrest in human PC3 cells assessed as accumulation at S phase at 250 nM after 48 hrs by propidium iodide staining based flow cytometry (reference value: 17.96%); assay type: functional
[2] = biological target: Protein cereblon/Cyclin-dependent kinase 4 (Homo sapiens) (UniProt P11802+Q96SW2); assay: Protac activity at CRBN/CDK4 in AR-negative human PC3 cells assessed as induction of CDK4 protein degradation at 500 nM after 24 hrs by Western blot analysis; assay type: cell-based; details: PC-3
How it was run: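 PC-3 cells treated with 500 nM degrader for varying times. Lysates blotted for CDK2, CDK4, CDK6, CDK9, c-Myc and Mcl-1, each at 1/1000 primary antibody, with β-tubulin reference and chemiluminescent detection.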

[3] = biological target: T1, Protein cereblon/Cyclin-dependent kinase 2/Cyclin-dependent kinase 9 (Homo sapiens, UniProt P24941+P50750+Q96SW2); assay: Protac activity at CRBN/CDK2/CDK9 in human MCF7 cells assessed as CDK2 degradation at 0.25 to 10 uM after 12 hrs by Westernblot analysis; assay type: cell-based
How it was run: (§1)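 22Rv1, HCT-116 (RPMI 1640, 10% FBS) and MCF-7 cells treated with degrader at indicated concentrations for 12 h. CDK2 and CDK9 blotted with β-tubulin loading control.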

[4] = biological target: T1, Protein cereblon/Cyclin-dependent kinase 2/Cyclin-dependent kinase 9; assay: Protac activity at CRBN/CDK2/CDK9 in AR-negative human PC3 cells assessed as induction of CDK2 protein degradation after 24 hrs by Western blot analysis; assay type: cell-based
How it was run: (§2)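 PC-3 cells exposed to a degrader concentration series, then immunoblotted for CDK2 and CDK9 versus β-tubulin. The figure legend gives 24 h exposure. DC50 taken as mean of 2 determinations from densitometry.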

[5] = test system: PC-3; assay: Induction of cell cycle arrest in human PC3 cells assessed as accumulation at G0/G1 phase at 250 nM after 48 hrs by propidium iodide staining based flow cytometry (reference value: 59.80%); assay type: functional
[6] = test system: PC-3; assay: Antiproliferative activity against AR-negative human PC3 cells assessed as reduction in cell viability after 5 days by CCK8 assay; assay type: functional, cell-based; details: PC-3, 120 h
How it was run: (§3)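 Cells seeded at 3 × 10^3 per well for 24 h, then dosed in 10-point, 3-fold serial dilution from 10 µM. CCK-8 added after 5 days, 4 h at 37 °C, absorbance at 450 nm. IC50 averaged from three separate determinations (at least two independent runs, duplicate wells). PC-3 grown in DMEM/F12 (1:1), LO2 in RPMI 1640, both with 10% FBS.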

[7] = test system: PC-3; assay: Antiproliferative activity against AR-negative human PC3 cells at 2 uM after 24 hrs by CFSE dye based flow cytometry; assay type: functional, cell-based
How it was run: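 PC-3 cells treated 24 h at 2 µM alongside DMSO control. Single-cell suspension labelled with CFSE (final 5 µM) for 15 min at room temperature in the dark, then proliferation read by flow cytometry.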

[8] = biological target: T1, Protein cereblon/Cyclin-dependent kinase 2/Cyclin-dependent kinase 9; assay: Protac activity at CRBN/CDK2/CDK9 in AR-negative human PC3 cells assessed as induction of CDK9 protein degradation after 24 hrs by Western blot analysis; assay type: cell-based; how it was run: as §2
[9] = test system: PC-3; assay: Induction of cell cycle arrest in human PC3 cells assessed as accumulation at G2/M phase at 250 nM after 48 hrs by propidium iodide staining based flow cytometry (reference value: 22.24%); assay type: functional
[10] = test system: PC-3; assay: Induction of cell cycle arrest in human PC3 cells assessed as accumulation at S phase at 1 uM after 48 hrs by propidium iodide staining based flow cytometry (reference value: 17.96%); assay type: functional
[11] = biological target: T1, Protein cereblon/Cyclin-dependent kinase 2/Cyclin-dependent kinase 9; assay: Protac activity at CRBN/CDK2/CDK9 in human 22Rv1 cells assessed as CDK9 degradation at 0.25 to 10 uM after 12 hrs by Westernblot analysis; assay type: cell-based; details: CWR22R; how it was run: as §1
[12] = biological target: T1, Protein cereblon/Cyclin-dependent kinase 2/Cyclin-dependent kinase 9; assay: Protac activity at CRBN/CDK2/CDK9 in human HCT116 cells assessed as CDK2 degradation at 0.25 to 10 uM after 12 hrs by Westernblot analysis; assay type: cell-based; details: HCT-116; how it was run: as §1
[13] = test system: PC-3; assay: Induction of cell cycle arrest in human PC3 cells assessed as accumulation at G2/M phase at 3 uM after 48 hrs by propidium iodide staining based flow cytometry (reference value: 22.24%); assay type: functional
[14] = biological target: T1, Protein cereblon/Cyclin-dependent kinase 2/Cyclin-dependent kinase 9; assay: Protac activity at CRBN/CDK2/CDK9 in AR-negative human PC3 cells assessed as CDK2 degradation at 250 nM preincubated with proteasome inhibitor MG132 for 2 hrs and measured after 8 hrs by Western blot analysis; assay type: cell-based; details: PC-3
How it was run: (§4)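 PC-3 cells pretreated 2 h with 5 µM DMSO, FN-1501, pomalidomide or MG-132, then exposed to degrader at 250 nM for 8 h. Lysates probed for CDK2 and CDK9, β-tubulin as loading control. 50 µg protein per lane, 10% SDS-PAGE, chemiluminescent detection.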

[15] = biological target: CDK2/Cyclin A2 (Homo sapiens, UniProt P24941); assay: Inhibition of tracer K10 binding to NanoLuc-CDK2/Cyclin A (unknown origin) expressed in human HEK293 cells after 1 hr in presence of ATP by NanoBRET assay; assay type: cell-based
How it was run: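 Cell-based target engagement run by a contract lab. HEK293 cells pretreated with NanoBRET Tracer K-10, then exposed to compound for 1 h with 10 µM ATP, and BRET signal read. 10-point, 3-fold dilutions from 1 µM. Staurosporine reference used 4-fold dilutions from 20 µM. IC50 from sigmoidal dose-response fit.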

[16] = biological target: T1, Protein cereblon/Cyclin-dependent kinase 2/Cyclin-dependent kinase 9; assay: Protac activity at CRBN/CDK2/CDK9 in human HCT116 cells assessed as CDK9 degradation at 0.25 to 10 uM after 12 hrs by Westernblot analysis; assay type: cell-based; details: HCT-116; how it was run: as §1
[17] = biological target: T1, Protein cereblon/Cyclin-dependent kinase 2/Cyclin-dependent kinase 9; assay: Protac activity at CRBN/CDK2/CDK9 in AR-negative human PC3 cells assessed as CDK9 degradation at 250 nM preincubated with pomalidomide for 2 hrs and measured after 8 hrs by Western blot analysis; assay type: cell-based; details: PC-3; how it was run: as §4
[18] = biological target: T1, Protein cereblon/Cyclin-dependent kinase 2/Cyclin-dependent kinase 9; assay: Protac activity at CRBN/CDK2/CDK9 in AR-negative human PC3 cells assessed as CDK9 degradation at 250 nM preincubated with proteasome inhibitor MG132 for 2 hrs and measured after 8 hrs by Western blot analysis; assay type: cell-based; details: PC-3; how it was run: as §4
[19] = biological target: T1, Protein cereblon/Cyclin-dependent kinase 2/Cyclin-dependent kinase 9; assay: Protac activity at CRBN/CDK2/CDK9 in AR-negative human PC3 cells assessed as CDK9 degradation at 250 nM preincubated with FN-1501 for 2 hrs and measured after 8 hrs by Western blot analysis; assay type: cell-based; details: PC-3; how it was run: as §4
[20] = test system: L02; assay: Cytotoxicity against human LO2 cells assessed as reduction in cell viability after 5 days by CCK-8 assay; assay type: cell-based; details: L02, 120 h; how it was run: as §3
[21] = test system: PC-3; assay: Induction of cell cycle arrest in human PC3 cells assessed as accumulation at G2/M phase at 1 uM after 48 hrs by propidium iodide staining based flow cytometry (reference value: 22.24%); assay type: functional
[22] = biological target: T1, Protein cereblon/Cyclin-dependent kinase 2/Cyclin-dependent kinase 9; assay: Protac activity at CRBN/CDK2/CDK9 in AR-negative human PC3 cells assessed as induction of CDK9 protein degradation at 1 uM after 12 hrs by Western blot analysis; assay type: cell-based; details: PC-3
How it was run: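 PC-3 cells (5 × 10^5 per well) treated 12 h at single concentrations (50 nM, 500 nM, 1, 5 or 30 µM). RIPA lysates (50 µg) run on 10% SDS-PAGE and immunoblotted for CDK2, CDK5, CDK9 with β-tubulin loading control, then detected by chemiluminescence. Band intensities quantified densitometrically.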

Chain of Protein cereblon/Cyclin-dependent kinase 4 (Homo sapiens) (P11802 2-303 limits assumed): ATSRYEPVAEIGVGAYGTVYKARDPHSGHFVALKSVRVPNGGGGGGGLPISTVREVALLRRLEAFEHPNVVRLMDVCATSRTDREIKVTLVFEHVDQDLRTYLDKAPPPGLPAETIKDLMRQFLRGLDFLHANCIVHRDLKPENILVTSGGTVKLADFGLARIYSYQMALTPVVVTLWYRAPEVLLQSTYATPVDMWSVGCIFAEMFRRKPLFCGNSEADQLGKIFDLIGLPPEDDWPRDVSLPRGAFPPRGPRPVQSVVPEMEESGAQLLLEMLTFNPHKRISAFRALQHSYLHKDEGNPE
Chain of Protein cereblon/Cyclin-dependent kinase 4 (Homo sapiens) (Q96SW2 whole entry partner): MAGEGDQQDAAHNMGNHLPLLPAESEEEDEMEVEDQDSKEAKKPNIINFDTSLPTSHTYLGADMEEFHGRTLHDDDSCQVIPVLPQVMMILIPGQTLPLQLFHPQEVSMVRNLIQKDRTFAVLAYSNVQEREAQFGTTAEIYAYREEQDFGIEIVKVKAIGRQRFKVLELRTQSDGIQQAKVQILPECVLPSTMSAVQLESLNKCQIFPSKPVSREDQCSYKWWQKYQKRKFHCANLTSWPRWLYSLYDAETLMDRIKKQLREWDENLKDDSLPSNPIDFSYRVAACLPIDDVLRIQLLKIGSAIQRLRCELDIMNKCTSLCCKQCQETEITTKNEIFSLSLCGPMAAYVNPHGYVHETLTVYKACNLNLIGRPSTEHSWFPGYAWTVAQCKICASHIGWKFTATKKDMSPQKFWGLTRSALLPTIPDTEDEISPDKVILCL

Question: What does the source list for `O=C(CCC(=O)N1CCN(Cc2ccc(NC(=O)c3n[nH]cc3Nc3ncnc4[nH]ccc34)cc2)CC1)NCCNc1cccc2c1C(=O)N(C1CCC(=O)NC1=O)C2=O` (centres undefined)?
Answer: Activity [1]: 27.72%; Activity [2]: inactive; Activity [3]: Active; Activity ([4]; PC-3): Dose-dependent effect; DC50 ([4]; pc-3): 0.062 µM; Activity [5]: 50.15%; IC50 [6]: 0.12 µM; Activity [7]: Active; Activity ([8]; PC-3): Dose-dependent effect; DC50 ([8]; pc-3): 0.033 µM; Activity [9]: 22.13%; Activity [10]: 9.23%; Activity [11]: Active; Activity [12]: Active; Activity [13]: 36%; Activity [14]: inactive; IC50 [15]: 0.00742 µM; Activity [16]: Active; Activity [17]: inactive; Activity [18]: inactive; Activity [19]: inactive; IC50 [20]: 7.99 µM; Activity [21]: 36.82%; Activity [22]: Active
